Measurements from ChEMBL document CHEMBL4342526, “Exploration of the Structural Space in 4(3H)-Quinazolinone Antibacterials” (J Med Chem, 2020).
Converted amounts (≈) assume the structure as drawn. The source made the active and inactive calls. No cut-off for these calls is given here.

How the values were obtained:
[1] = test system: Staphylococcus aureus; experiment: Antibacterial activity against clindamycin/erythromycin/spectinomycin-resistant mec-positive Staphylococcus aureus NRS70 measured after 16 to 20 hrs by microdilution method; assay type: functional
Outline: (§1)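 CLSI broth microdilution; two-fold serial compound dilutions in triplicate in cation-adjusted Mueller–Hinton broth with 2% NaCl, inoculum 5 × 10^5 CFU/mL; 37 °C for 16–20 h; MIC = lowest concentration with no visible growth.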

[2] = test system: Staphylococcus aureus; experiment: Antibacterial activity against multi-drug resistant mecA-positive Staphylococcus aureus NRS119 measured after 16 to 20 hrs by microdilution method; assay type: functional; outline: as §1
[3] = Protein binding in human plasma at 10 uM measured after 6 hrs UV-UPLC based rapid equilibrium dialysis method; assay type: ADME, cell-free
Outline: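 Rapid equilibrium dialysis: human plasma was cleared by centrifugation and spiked from a 1 mM DMSO stock to a final 10 μM, against 0.1 M PBS pH 7.4. Dialysis ran 6 h at 37 °C with orbital shaking. Buffer (free) and plasma (total) aliquots were mixed with internal standard in acetonitrile and measured by UPLC-UV at 285 nm. B% = (Cp−Cf)/Cp×100.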

[4] = Solubility of the compound in water; assay type: physicochemical; details: buffer
[5] = test system: Staphylococcus aureus; experiment: Antibacterial activity against Staphylococcus aureus ATCC 29213 measured after 16 to 20 hrs in presence of bovine serum albumin by microdilution method; assay type: functional
Outline: (§2)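 S. aureus ATCC29213 MIC was run by CLSI microdilution in cation-adjusted Mueller–Hinton broth plus 2% NaCl, with and without 0.5% bovine serum albumin. Compounds were two-fold serially diluted in triplicate, inoculum was 5 × 10^5 CFU/mL, and plates were incubated at 37 °C for 16–20 h. The endpoint was the lowest concentration with no visible growth.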

[6] = test system: HeLa; experiment: Cytotoxicity against human HeLa cells assessed as reduction in cell viability measured after 16 hrs by XTT assay; assay type: cell-based
Outline: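 HeLa cells (ATCC CCL-2), run in triplicate. Viability was read by XTT, and IC50 was obtained by nonlinear regression.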

[7] = test system: Staphylococcus aureus; experiment: Antibacterial activity against Staphylococcus aureus ATCC 29213 measured after 16 to 20 hrs by microdilution method; assay type: functional
Outline: (§3)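 CLSI broth microdilution: two-fold serial dilutions in triplicate in cation-adjusted Mueller–Hinton broth with 2% NaCl, inoculum 5 × 10^5 CFU/mL, incubated at 37 °C for 16–20 h. MIC is the lowest concentration preventing visible growth.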

[8] = test system: Staphylococcus aureus; experiment: Antibacterial activity against multi-drug resistant mecA-positive Staphylococcus aureus ATCC 27660 measured after 16 to 20 hrs by microdilution method; assay type: functional; outline: as §1
[9] = test system: Staphylococcus aureus; experiment: Antibacterial activity against multi-drug resistant mec-positive Staphylococcus aureus USA300 measured after 16 to 20 hrs by microdilution method; assay type: functional; outline: as §1
[10] = Selectivity index, ratio of IC50 for human HeLa cells to MIC for clindamycin/erythromycin/spectinomycin-resistant mec-positive Staphylococcus aureus NRS70; assay type: toxicity
Outline: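 HeLa cytotoxicity by XTT assay in triplicate, IC50 by nonlinear regression; ratio IC50 over broth microdilution MIC against NRS70.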

[11] = Clearance in ICR mouse at 5 mg/kg, iv by UV-UPLC analysis; assay type: ADME, organism-based; details: in vivo
Outline: (§4)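 Female ICR mice, 6–8 weeks old, 20–25 g. Each received 50 μL by tail-vein injection (5 or 10 mg/kg) of a filter-sterilized 2 or 4 mg/mL solution in 20% DMSO/10% Tween-80/70% water. Terminal blood was collected and plasma harvested by centrifugation. Plasma was precipitated with acetonitrile containing internal standard, and the supernatant was analyzed by C18 UPLC with UV detection at 285 nm.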

[12] = AUC (0 to last) in ICR mouse at 5 mg/kg, iv by UV-UPLC analysis; assay type: ADME, organism-based; parameters: dose 5 mg/kg, route intravenous, time 0 - last; details: in vivo; outline: as §4
[13] = Clearance in ICR mouse at 5 mg/kg, iv by UV-UPLC analysis relative to hepatic blood flow; assay type: ADME, organism-based; details: in vivo; outline: as §4
[14] = test system: Staphylococcus aureus; experiment: Selectivity ratio of MIC for Staphylococcus aureus ATCC 29213 in presence of bovine serum albumin to MIC for Staphylococcus aureus ATCC 29213 in absence of bovine serum albumin; assay type: functional; outline: as §2
[15] = test system: Enterococcus faecium; experiment: Antibacterial activity against Enterococcus faecium NCTC 7171 measured after 16 to 20 hrs by microdilution method; assay type: functional; outline: as §3
[16] = test system: Enterococcus faecalis; experiment: Antibacterial activity against Enterococcus faecalis ATCC 29212 measured after 16 to 20 hrs by microdilution method; assay type: functional; outline: as §3
[17] = Volume of distribution in ICR mouse at 10 mg/kg, iv by UV-UPLC analysis; assay type: ADME, organism-based; details: in vivo; outline: as §4
[18] = test system: Staphylococcus aureus; experiment: Bacteriostatic activity against clindamycin/erythromycin/spectinomycin-resistant mec-positive Staphylococcus aureus NRS70 assessed as log reduction in bacterial count at 0.5 to 16 times MIC by time-kill assay; assay type: functional
[19] = Elimination half life in ICR mouse at 10 mg/kg, iv by UV-UPLC analysis; assay type: ADME, organism-based; details: ICR, in vivo, read-out: beta t1/2; outline: as §4
[20] = test system: Staphylococcus aureus; experiment: Bactericidal activity against methicillin resistant Staphylococcus aureus NRS70 infected in ICR mouse model of neutropenic thigh infection assessed as log reduction in bacterial count in thigh at 20 mg/kg, sc administered at 8 hrs interval for 3 times starting from 1 hr post infection and measured 24 hrs post infection; assay type: functional
Outline: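 Female ICR mice (6–8 weeks, 20–25 g) made neutropenic with cyclophosphamide 200 mg/kg ip at 4 and 1 days pre-infection; 0.1 mL NRS70 at 1 × 10^6 CFU/mL in brain heart infusion injected into right thigh; drug in 10% DMSO/90% water sc every 8 h ×3 from 1 h post-infection; thigh CFU counted at 24 h; n = 8/group; mean ± SEM, one-way ANOVA with Tukey test.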

[21] = test system: Bacillus licheniformis; experiment: Antibacterial activity against Bacillus licheniformis ATCC 12759 measured after 16 to 20 hrs by microdilution method; assay type: functional; outline: as §3
[22] = test system: Clostridioides difficile; experiment: Antibacterial activity against Clostridium difficile ATCC 43255 measured after 16 to 20 hrs by microdilution method; assay type: functional
[23] = target: T1, MecA (Staphylococcus aureus) (UniProt Q7DHH4); experiment: Binding affinity to PBP2a in clindamycin/erythromycin/spectinomycin-resistant mec-positive Staphylococcus aureus NRS70 assessed potentiation of piperacillin and tazobactam-induced bactericidal activity by measuring reduction in bacterial count at 0.5 times MIC measured after 24 hrs by time-kill assay
T1 sequence (whole entry): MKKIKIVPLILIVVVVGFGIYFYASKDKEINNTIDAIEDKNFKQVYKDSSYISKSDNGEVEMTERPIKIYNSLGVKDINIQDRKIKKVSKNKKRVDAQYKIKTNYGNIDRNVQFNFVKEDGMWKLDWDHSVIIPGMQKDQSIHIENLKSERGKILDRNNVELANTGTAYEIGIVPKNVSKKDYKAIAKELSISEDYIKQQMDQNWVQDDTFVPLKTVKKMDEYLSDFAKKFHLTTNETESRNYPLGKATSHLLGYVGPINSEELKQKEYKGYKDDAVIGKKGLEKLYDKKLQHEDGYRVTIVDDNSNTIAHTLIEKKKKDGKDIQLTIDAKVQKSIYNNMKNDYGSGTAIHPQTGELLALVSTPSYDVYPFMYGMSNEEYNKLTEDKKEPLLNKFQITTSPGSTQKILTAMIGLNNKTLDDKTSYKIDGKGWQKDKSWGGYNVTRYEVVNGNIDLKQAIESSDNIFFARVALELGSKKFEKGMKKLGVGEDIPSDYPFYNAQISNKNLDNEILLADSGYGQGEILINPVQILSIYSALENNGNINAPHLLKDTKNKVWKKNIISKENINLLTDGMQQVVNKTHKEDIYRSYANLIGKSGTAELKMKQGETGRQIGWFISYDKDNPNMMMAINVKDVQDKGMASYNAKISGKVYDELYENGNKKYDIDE

[24] = test system: Bacillus cereus; experiment: Antibacterial activity against Bacillus cereus ATCC 13061 measured after 16 to 20 hrs by microdilution method; assay type: functional; outline: as §3
[25] = test system: Streptococcus pneumoniae; experiment: Antibacterial activity against Streptococcus pneumoniae ATCC 49619 measured after 16 to 20 hrs by microdilution method; assay type: functional; outline: as §3
[26] = target: T1, MecA (Staphylococcus aureus); experiment: Binding affinity to PBP2a in clindamycin/erythromycin/spectinomycin-resistant mec-positive Staphylococcus aureus NRS70 assessed potentiation of piperacillin and tazobactam-induced bactericidal activity by measuring log reduction in bacterial count at 0.5 times MIC measured after 12 hrs by time-kill assay
[27] = test system: Staphylococcus epidermidis; experiment: Antibacterial activity against Staphylococcus epidermidis ATCC 35547 measured after 16 to 20 hrs by microdilution method; assay type: functional; outline: as §1
[28] = Elimination half life in ICR mouse at 10 mg/kg, po administered via gavage by UV-UPLC analysis; assay type: ADME, organism-based; details: in vivo, read-out: beta t1/2 (converted)

Row | Structure (SMILES) | MIC [1] [µg/mL] | MIC [2] [µg/mL] | PPB [3] [%] | solubility [4] | MIC [5] [µg/mL] | IC50 [6] [µg/mL] | MIC [7] [µg/mL] | MIC [8] [µg/mL] | MIC [9] [µg/mL] | selectivity ratio [10] | selectivity ratio [14] | other results
1 | N#Cc1ccc(/C=C/c2nc3ccccc3c(=O)n2-c2ccc[n+]([O-])c2)cc1 | 1 (≈ 2.73 µM) | 4 (≈ 10.9 µM) | 67.9 | Insoluble | 32 | > 128 | 2 (≈ 5.46 µM) | 2 (≈ 5.46 µM) | 1 (≈ 2.73 µM) | > 128 |  | 
2 | N#Cc1ccc(/C=C/c2nc3ccccc3c(=O)n2-c2cccc(C(N)=O)c2)cc1 |  | 32 (≈ 81.5 µM) | 97.1 | Insoluble | 16 | > 128 | 2 (≈ 5.1 µM) |  | 1 (≈ 2.55 µM) | > 64 |  | 
3 | N#Cc1ccc(/C=C/c2nc3ccccc3c(=O)n2-c2ccccc2O)cc1 | 0.06 (≈ 0.164 µM) |  | 98.1 | Insoluble | 0.125 | 40 (≈ 109 µM) | 0.015 (≈ 0.0411 µM) | 0.25 (≈ 0.684 µM) | 0.03 (≈ 0.0821 µM) | 667 |  | 
4 | N#Cc1ccc(/C=C/c2nc3ccccc3c(=O)n2-c2cccc(S(N)(=O)=O)c2)cc1 | 0.06 (≈ 0.14 µM) | 0.125 (≈ 0.292 µM) | 97.1 |  | 0.5 | > 64 | 0.25 (≈ 0.583 µM) | 0.06 (≈ 0.14 µM) | 0.06 (≈ 0.14 µM) | > 1070 | <=4 | clearance [11]: 98 mL/min/kg; AUC(0-t) [12]: 850 ng·h/mL; CL [13]: > 10%
5 | C#Cc1ccc(/C=C/c2nc3ccccc3c(=O)n2-c2cccc(S(N)(=O)=O)c2)cc1 |  | 0.06 (≈ 0.14 µM) | 98.2 |  | 0.5 | 61 (≈ 143 µM) |  |  |  | 1020 |  | clearance [11]: 28.2 mL/min/kg; AUC(0-t) [12]: 2970 ng·h/mL; CL [13]: > 10%
6 | N#Cc1ccc(/C=C/c2nc3ccccc3c(=O)n2-c2cccc(NC(=O)CCc3cnc[nH]3)c2)cc1 |  |  |  |  |  |  | 8 (≈ 16.4 µM) |  |  |  |  | MIC [15]: 16 µg/mL (≈ 32.9 µM)
7 | N#Cc1ccc(/C=C/c2nc3ccccc3c(=O)n2-c2cccc(C(=O)O)c2)cc1 | 2 (≈ 5.08 µM) | 1 (≈ 2.54 µM) |  |  | 8 | 173 (≈ 440 µM) | 2 (≈ 5.08 µM) | 2 (≈ 5.08 µM) | 0.5 (≈ 1.27 µM) |  | <=4 | MIC [16]: > 128 µg/mL; Vd [17]: 0.3 L/kg; log(activity) [18]: <3; half-life [19]: > 20 h; log(activity) [20]: 0.67; MIC [21]: > 128 µg/mL; MIC [22]: 128 µg/mL (≈ 325 µM); Activity [23]: inactive; MIC [24]: > 128 µg/mL; MIC [25]: 16 µg/mL (≈ 40.7 µM); log(activity) [26]: > 3; MIC [27]: 1 µg/mL (≈ 2.54 µM); half-life [28]: > 20 h
8 | O=C(O)c1cccc(-n2c(CCc3ccc(F)cc3)nc3ccccc3c2=O)c1 |  | 4 (≈ 10.3 µM) | > 99.9 |  | 8 | 79 (≈ 203 µM) | 2 (≈ 5.15 µM) | 4 (≈ 10.3 µM) | 1 (≈ 2.57 µM) | 40 | <=4 | 
9 | O=C(O)c1cccc(-n2c(/C=C/c3ccc(Cl)cc3)nc3ccccc3c2=O)c1 | 0.25 (≈ 0.621 µM) | 0.125 (≈ 0.31 µM) | > 99.9 |  | 1 | 50 (≈ 124 µM) | 0.25 (≈ 0.621 µM) | 0.25 (≈ 0.621 µM) | 0.125 (≈ 0.31 µM) | 200 | <=4 | 
